ChEMBL document CHEMBL2331124, “Efficient synthesis of anacardic acid analogues and their antibacterial activities” (Bioorg Med Chem Lett, 2013)
In brackets after ≈: the same amount, converted by molar mass.

How the values were obtained:
[1] = Cytotoxicity against human HepG2 cells after 24 hrs by resazurin assay; type: cell-based
[2] = Cytotoxicity against HEK293 cells after 24 hrs by resazurin assay; type: cell-based; details: human
[3] = system: Staphylococcus aureus; experiment: Antibacterial activity against glycopeptide-intermediate Staphylococcus aureus NRS 19 assessed as growth inhibition after 24 hrs by CLSI twofold serial broth microdilution method; type: functional; details: NRS 19, 24 h
How it was run: (§1)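 CLSI-standard twofold serial broth microdilution; MIC read-out in μg/mL, with vancomycin tested alongside as reference antibiotic.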

[4] = system: Staphylococcus aureus; experiment: Antibacterial activity against methicillin-resistant Staphylococcus aureus ATCC 43300 assessed as growth inhibition after 24 hrs by CLSI twofold serial broth microdilution method; type: functional; details: ATCC 43300, 24 h
How it was run: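 Read-out was the MIC in μg/mL, determined by twofold serial broth microdilution to CLSI standards.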

[5] = system: Staphylococcus aureus; experiment: Antibacterial activity against Staphylococcus aureus ATCC 25923 assessed as growth inhibition after 24 hrs by CLSI twofold serial broth microdilution method; type: functional; details: ATCC 25923, 24 h; how it was run: as §1

| SMILES | CC50 at 24 h [1] [µM] | CC50 at 24 h [2] [µM] | MIC [3] [µg/mL] | MIC [4] [µg/mL] | MIC [5] [µg/mL] |
| --- | --- | --- | --- | --- | --- |
| O=C(O)c1c(O)cc(Cl)cc1C=Cc1ccc2ccccc2c1 (mixture of isomers) | 25 | 38 | 16 | 16 | 16 |
| Oc1cc(CCc2ccc3ccccc3c2)cc(O)c1O | > 100 | > 100 | – | – | – |
| COc1cc(O)c(C(=O)O)c(C=Cc2ccc3ccccc3c2)c1 (mixture of isomers) | 79 | 65 | 128 | 128 | > 128 |
| COc1cc(/C=C/c2ccccc2)cc(OC)c1OC | 38.4 | 62.6 | – | – | – |
| COc1cc(Cl)cc(C=Cc2ccc3ccccc3c2)c1C(=O)O | 104 | 93 | 128 (≈ 378 µM) | 64 (≈ 189 µM) | > 128 |
| CCN(CC)C(=O)c1c(/C=C/c2ccc3ccccc3c2)cccc1OC | – | 116 | – | – | – |
| CCN(CC)C(=O)c1c(/C=C/c2ccc3ccccc3c2)cc(OC)cc1OC | > 100 | > 100 | – | – | – |
| CCN(CC)C(=O)c1c(/C=C\c2ccc3ccccc3c2)cc(OC)cc1OC | > 100 | > 100 | – | – | – |
| Cc1cc(O)c(C(=O)O)c(CCc2ccc3ccccc3c2)c1 | 38 | 40 | 128 (≈ 418 µM) | 64 (≈ 209 µM) | 32 (≈ 104 µM) |
| COc1cc(C=Cc2ccc3ccccc3c2)c(C(=O)O)c(OC)c1 | > 100 | > 100 | > 128 | > 128 | > 128 |
| CCN(CC)C(=O)c1c(CCc2ccc3ccccc3c2)cc(OC)cc1OC | 59 | > 100 | – | – | – |
| Oc1cc(CCc2ccccc2)cc(O)c1O | 102 | 106 | – | – | – |
| CCN(CC)C(=O)c1c(O)cccc1CCc1ccc2ccccc2c1 | > 100 | > 100 | – | – | – |
| COc1cc(O)c(C(=O)O)c(CCc2ccc3ccccc3c2)c1 | 71 | 65 | 128 (≈ 397 µM) | 64 (≈ 199 µM) | 64 (≈ 199 µM) |
| O=C(O)c1c(O)cccc1/C=C/c1ccccc1 | > 100 | > 100 | – | – | – |
| CCN(CC)C(=O)c1c(O)cc(O)cc1CCc1ccc2ccccc2c1 | 36.4 | 30.6 | – | – | – |
| COc1cc(/C=C\c2ccccc2)cc(OC)c1OC | 20.2 | 36 | – | – | – |
| O=C(O)c1c(O)cccc1C=Cc1ccc2ccccc2c1 (mixture of isomers) | 71 | 97 | 64 | 64 | 64 |
| O=C(O)c1c(O)cccc1CCc1ccccc1 | > 100 | > 100 | – | – | – |
| COc1cc(CCc2ccccc2)cc(OC)c1OC | > 100 | > 100 | – | – | – |
| COc1cccc(C=Cc2ccc3ccccc3c2)c1C(=O)O (mixture of isomers) | > 100 | > 100 | > 128 | > 128 | > 128 |
| COc1cc(/C=C/c2ccc3ccccc3c2)cc(OC)c1OC | 16.8 | 23.4 | – | – | – |
| COc1cc(/C=C\c2ccc3ccccc3c2)cc(OC)c1OC [NAPHTHYLCOMBRETASTATIN] | > 100 | > 100 | – | – | – |
| COc1cc(CCc2ccc3ccccc3c2)cc(OC)c1OC | > 100 | > 100 | – | – | – |
| O=C(O)c1c(O)cccc1CCc1ccc2ccccc2c1 | > 100 | > 100 | > 128 | > 128 | > 128 |
| CCN(CC)C(=O)c1c(/C=C\c2ccc3ccccc3c2)cccc1OC | 28 | 38.7 | – | – | – |
| COc1cc(C)cc(C=Cc2ccc3ccccc3c2)c1C(=O)O (mixture of isomers) | 117 | 119 | > 128 | > 128 | > 128 |
| Cc1cc(O)c(C(=O)O)c(C=Cc2ccc3ccccc3c2)c1 (mixture of isomers) | 30 | 52 | 32 | 16 | 16 |
| CCN(CC)C(=O)c1c(CCc2ccc3ccccc3c2)cccc1OC | 35.8 | 85.7 | – | – | – |
| O=C(O)c1c(O)cc(Cl)cc1CCc1ccc2ccccc2c1 | 35 | 35 | 128 (≈ 392 µM) | 16 (≈ 49 µM) | 16 (≈ 49 µM) |
